For test [1], the target named is T1, Prothrombin (Homo sapiens, UniProt P00734). The test can be described thus: Binding affinity against thrombin. In a few lines:
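Human α-thrombin or human γ-thrombin was assayed with S-2238 (H-D-Phe-Pip-Arg-pNA), with velocity measured over 2 min at 25 °C. A 2 h preincubation screened for slow binding. For competitive inhibitors, Ki came from Lineweaver–Burk plots at five substrate concentrations over 10-fold around Km; slow binders were fitted to the slow-binding rate equations. At least five points were run in duplicate.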

Test [2] has as its target T1, Prothrombin. Briefly: Concentration of inhibitor required to produce a 2-fold prolongation in Thrombin time (TT). The essentials: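 Pooled citrated normal human plasma was incubated with inhibitor for 1 min at 37 °C; the inhibitor was serially diluted in buffer from a DMSO stock. Human α-thrombin was then added from a 5 units/mL solution in 50 mM sodium phosphate, 0.1% PEG, pH 7.4. Clotting was timed on a coagulometer, and the concentration that doubled the thrombin time was determined in duplicate.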

The nature of test [3]: Concentration of inhibitor required to produce a 2-fold prolongation in activated partial Thromboplastin time (APTT) in human plasma. Format: functional. In a few lines:
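Pooled citrated normal human plasma, APTT reagent and inhibitor were incubated for 5 min at 37 °C. Clotting was started with CaCl2 from a 25 mM aqueous solution and timed on a coagulometer. The inhibitor concentration that doubled the APTT was determined in duplicate.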

Some results are limits rather than exact numbers.

Consider `Cc1ccc(CCC(NC(=O)[C@@H]2CCCN2C(=O)[C@H](Cc2ccccc2)NC(=O)OCc2ccccc2)B2O[C@@H]3CC4CC(C4(C)C)[C@]3(C)O2)cc1` (some centres not stated), for which the Ki at Prothrombin [1] was determined as 20 nM.
Consider `CCCCCC(NC(=O)[C@@H]1CCCN1C(=O)[C@H](Cc1ccccc1)NC(=O)OCc1ccccc1)B1O[C@@H]2CC3CC(C3(C)C)[C@]2(C)O1` (stereo in doubt; 2), for which the Ki at Prothrombin [1] came to 26 nM.
`COCCC(NC(=O)[C@@H]1CCCN1C(=O)[C@H](Cc1ccccc1)NC(=O)OCc1ccccc1)B1O[C@@H]2CC3CC(C3(C)C)[C@]2(C)O1` (some centres not stated) gave a Ki at Prothrombin [1] of 21 nM.
On the same count and under the same terms, to `CC1(C)C2CC1[C@]1(C)OB(C(CCCBr)NC(=O)[C@@H]3CCCN3C(=O)[C@H](Cc3ccccc3)NC(=O)OCc3ccccc3)O[C@@H]1C2` (stereo in doubt; 14) belongs 130 nM; to `CC(C)C(NC(=O)[C@@H]1CCCN1C(=O)[C@@H](NC(=O)OCc1ccccc1)C(c1ccccc1)c1ccccc1)B1O[C@@H]2CC3CC(C3(C)C)[C@]2(C)O1` (some centres not stated), 19 nM.
For `CC1(C)C2CC1[C@]1(C)OB(C(CCC3OCCO3)NC(=O)[C@@H]3CCCN3C(=O)[C@H](Cc3ccccc3)NC(=O)OCc3ccccc3)O[C@@H]1C2` (some centres not stated), the TT on Prothrombin [2] was found to be 3.4 µM. Further, in test [3], the APTT was 18 µM. This compound also displayed a Ki at Prothrombin [1] of 25 nM.
`CCCCCC(NC(=O)[C@@H]1CCCN1C(=O)[C@H](Cc1ccccc1)NC(=O)OCc1ccccc1)B1O[C@@H]2CC3CC(C3(C)C)[C@]2(C)O1` (stereo in doubt; 21): on Prothrombin [1], the Ki was 100 nM.
In the case of `COCCC[C@@H](NC(=O)[C@@H]1CCCN1C(=O)[C@@H](Cc1ccccc1)NC(=O)OCc1ccccc1)B1O[C@@H]2CC3CC(C3(C)C)[C@]2(C)O1` (stereo in doubt; 9a), the TT on Prothrombin [2] worked out at 2.8 µM.
With `COCCC[C@@H](NC(=O)[C@@H]1CCCN1C(=O)[C@@H](Cc1ccccc1)NC(=O)OCc1ccccc1)B1O[C@@H]2CC3CC(C3(C)C)[C@]2(C)O1` (stereo in doubt; 11), the affinity at Prothrombin [1], expressed as Ki, was 120 nM.
As to `COCCC[C@@H](NC(=O)[C@@H]1CCCN1C(=O)[C@@H](Cc1ccccc1)NC(=O)OCc1ccccc1)B1O[C@@H]2CC3CC(C3(C)C)[C@]2(C)O1` (stereo in doubt; 9b), at Prothrombin [1], the affinity corresponds to a Ki of 7 nM.
In turn, `CCCCCCCCC(NC(=O)[C@@H]1CCCN1C(=O)[C@H](Cc1ccccc1)NC(=O)OCc1ccccc1)B1O[C@@H]2CC3CC(C3(C)C)[C@]2(C)O1` (some centres not stated) showed a TT at Prothrombin [2] of 3.9 µM. Further, the APTT in test [3] is >50 µM. Moreover, on Prothrombin [1], the Ki came to 43 nM.
At Prothrombin [1], `CC1(C)C2CC1[C@]1(C)OB(C(CCCBr)NC(=O)[C@@H]3CCCN3C(=O)[C@H](Cc3ccccc3)NC(=O)OCc3ccccc3)O[C@@H]1C2` (stereo in doubt; 13) showed a Ki of 15000 nM.
On Prothrombin [1], `COCCC[C@@H](NC(=O)[C@@H]1CCCN1C(=O)[C@@H](Cc1ccccc1)NC(=O)OCc1ccccc1)B1O[C@@H]2CC3CC(C3(C)C)[C@]2(C)O1` (stereo in doubt; 10) gave an inhibition constant (Ki) of 7 nM.
Same read-out and setting: to `COCCCC(NC(=O)[C@@H]1CCCN1C(=O)[C@H](Cc1ccccc1)NC(=O)OCc1ccccc1)B1O[C@@H]2CC3CC(C3(C)C)[C@]2(C)O1` (some centres not stated) belongs 11000 nM.
For `CC1(C)C2CC1[C@]1(C)OB(C(CCCBr)NC(=O)[C@@H]3CCCN3C(=O)[C@H](Cc3ccccc3)NC(=O)OCc3ccccc3)O[C@@H]1C2` (stereo in doubt; 12), affinity on Prothrombin [1] was put at a Ki of 7 nM.
The compound `CC1(C)C2CC1[C@]1(C)OB(C(CCCl)NC(=O)[C@@H]3CCCN3C(=O)[C@H](Cc3ccccc3)NC(=O)OCc3ccccc3)O[C@@H]1C2` (some centres not stated) yielded a Ki at Prothrombin [1] of 29 nM. This Ki lies about 4.1-fold higher than the previous one.
On Prothrombin [1], `CCC(NC(=O)[C@@H]1CCCN1C(=O)[C@H](Cc1ccccc1)NC(=O)OCc1ccccc1)B1O[C@@H]2CC3CC(C3(C)C)[C@]2(C)O1` (some centres not stated) registered an inhibition constant (Ki) of 1000 nM.
In the case of `CCCCCC(NC(=O)[C@@H]1CCCN1C(=O)[C@H](Cc1ccccc1)NC(=O)OCc1ccccc1)B1O[C@@H]2CC3CC(C3(C)C)[C@]2(C)O1` (stereo in doubt; 3), the TT on Prothrombin [2] was found to be 0.54 µM.

(Values after ChEMBL document CHEMBL1128727, “Characterization of a class of peptide boronates with neutral P1 side chains as highly selective inhibitors of thrombin” (J Med Chem, 1995).)
